Published values collected from several papers.
Protocols differ between the studies behind these lines.
Target: Calcium/calmodulin-dependent protein kinase type 1D (CAMK1D, Homo sapiens, UniProt Q8IU85)

With N[C@@H]1CCN(c2nccc(-c3cnn4ncccc34)n2)C1 the remaining binding was 100% (binding; 1 µM).
With Cn1nc(C(=O)NCc2ccc(C(=O)O)cc2)cc1-c1ccc2[nH]ccc2c1 the remaining binding was 95% (cell-free assay; competition with immobilised ligand; 0.1 µM).
For CN(c1nccc(-c2cnn3ncccc23)n1)C1CC1, the remaining binding was 100% (binding; 1 µM).
For CNC(=O)c1ccc(Nc2ncc(C(F)(F)F)c(NCc3nccnc3N(C)S(C)(=O)=O)n2)cc1, the remaining binding was 100% (cell-free assay; competition with immobilised ligand; 0.1 µM).
FC(F)(F)Oc1cccc(-c2cnc3ccc(-c4ccncc4)nn23)c1 gave a remaining binding of 67% (cell-free assay; competition with immobilised ligand; 5 µM).
With N#Cc1ccc(Nc2ccc3[nH]c(=O)[nH]c3c2)c(Cl)c1 the remaining binding was 92% (cell-free assay; competition with immobilised ligand; 1 µM).
The remaining binding of C[C@@H]1CCN(c2nccc(-c3cnn4ncccc34)n2)C1 is reported as 86% (binding; 1 µM).
The remaining binding of O=C(c1ccc(Nc2nccc(-c3cc4ccccc4s3)n2)cc1)N1CCC(N2CCCC2)CC1 is reported as 31% (binding; competition with immobilised ligand; 1 µM).
c1cnn2ncc(-c3ccnc(N4CCC45COC5)n3)c2c1 gave a remaining binding of 89% (binding; 1 µM).
CCN1CCN(Cc2ccc(C(=O)Nc3ccc(C)c(Oc4ccc5c(c4)CC(=O)N5)c3)cc2C(F)(F)F)CC1 gave a remaining binding of 52% (binding; competition with immobilised ligand; 1 µM).
O=C(c1ccc(Nc2ncc(Cl)c(-c3ccc(Cl)s3)n2)cc1)N1CCC(N2CCCC2)CC1 gave a remaining binding of 22% (binding; competition with immobilised ligand; 1 µM).
F[C@@H]1CCN(c2nccc(-c3cnn4ncccc34)n2)C1 gave a remaining binding of 100% (binding; 1 µM).
The remaining binding of O=C(c1ccc(Nc2ncc(Cl)c(-c3cc4ccccc4s3)n2)cc1)N1CCC(N2CCCC2)CC1 is reported as 29% (binding; competition with immobilised ligand; 1 µM).
For O=C(Nc1c[nH]nc1C(=O)NC1CCNCC1)c1cc(F)cc(F)c1, the remaining binding was 100% (binding; competition with immobilised ligand; 1 µM).
The remaining binding of CNC(=O)Nc1ccc2c(c1)[C@@]1(CC2)OC(=O)N(CC(=O)N(Cc2ccc(F)cc2)[C@@H](C)C(F)(F)F)C1=O is reported as 100% (cell-free assay; competition with immobilised ligand; 1 µM).
The remaining binding of CN(C)c1ncc(F)c(-c2cnn3ncccc23)n1 is reported as 78% (binding; 1 µM).
For O=C(N[C@H]1CCCCC/C=C\C2C[C@@]2(C(=O)O)NC(=O)[C@@H]2C[C@@H](Oc3ccncc3)CN2C1=O)OC1CCCC1 (stereo partly shown), the remaining binding was 94% (cell-free assay; competition with immobilised ligand; 1 µM).
Nc1ncc2c(n1)-c1c([nH]c3ccc(C#CC4CC4)cc13)CCCC2 has a remaining binding of 100% (binding; competition with immobilised ligand; 1 µM).
The remaining binding of COc1ccc2c(c1)O[C@@H](c1ccc(OC)c(OC)c1)C[C@H]2NC(=O)C1(c2ccc3c(c2)OC(F)(F)O3)CC1 is reported as 94% (cell-free assay; competition with immobilised ligand; 1 µM).
For CNC(=O)[C@@H]1CC[C@@H](n2c(-c3ccc4cnccc4c3)nc3ccc(C(=O)NCc4cccc(C(N)=O)c4)cc32)C1, the remaining binding was 100% (binding; competition with immobilised ligand; 1 µM).
O=C(NS(=O)(=O)c1ccc(NCC2CCOCC2)c([N+](=O)[O-])c1)c1ccc(N2CCN(Cc3ccc(C(F)(F)F)cc3-c3ccc(Cl)cc3)CC2)cc1Oc1cnc2[nH]ccc2c1 gave a remaining binding of 92% (cell-free assay; competition with immobilised ligand; 1 µM).
The remaining binding of C[C@@H](c1ccc(-n2cnc3c(N)ncnc32)cc1)N1CCc2nn(C)c(Cc3ccccc3)c2C1=O is reported as 95% (binding; competition with immobilised ligand; 0.1 µM).
